As usually defined, the Ki is the dissociation constant of the complex between target and ligand, obtained from inhibition or displacement. One may read the IC50 as the concentration at which inhibition is half-maximal.

Five compounds from ChEMBL document CHEMBL3872223, “Synthetic, enzyme kinetic, and protein crystallographic studies of C-β-d-glucopyranosyl pyrroles and imidazoles reveal and explain low nanomolar inhibition of human liver glycogen phosphorylase” (Eur J Med Chem, 2016) can be followed below.

The target in test [1] is T1, Glycogen phosphorylase, muscle form (Oryctolagus cuniculus, UniProt P00489).
T1 sequence (P00489 whole entry): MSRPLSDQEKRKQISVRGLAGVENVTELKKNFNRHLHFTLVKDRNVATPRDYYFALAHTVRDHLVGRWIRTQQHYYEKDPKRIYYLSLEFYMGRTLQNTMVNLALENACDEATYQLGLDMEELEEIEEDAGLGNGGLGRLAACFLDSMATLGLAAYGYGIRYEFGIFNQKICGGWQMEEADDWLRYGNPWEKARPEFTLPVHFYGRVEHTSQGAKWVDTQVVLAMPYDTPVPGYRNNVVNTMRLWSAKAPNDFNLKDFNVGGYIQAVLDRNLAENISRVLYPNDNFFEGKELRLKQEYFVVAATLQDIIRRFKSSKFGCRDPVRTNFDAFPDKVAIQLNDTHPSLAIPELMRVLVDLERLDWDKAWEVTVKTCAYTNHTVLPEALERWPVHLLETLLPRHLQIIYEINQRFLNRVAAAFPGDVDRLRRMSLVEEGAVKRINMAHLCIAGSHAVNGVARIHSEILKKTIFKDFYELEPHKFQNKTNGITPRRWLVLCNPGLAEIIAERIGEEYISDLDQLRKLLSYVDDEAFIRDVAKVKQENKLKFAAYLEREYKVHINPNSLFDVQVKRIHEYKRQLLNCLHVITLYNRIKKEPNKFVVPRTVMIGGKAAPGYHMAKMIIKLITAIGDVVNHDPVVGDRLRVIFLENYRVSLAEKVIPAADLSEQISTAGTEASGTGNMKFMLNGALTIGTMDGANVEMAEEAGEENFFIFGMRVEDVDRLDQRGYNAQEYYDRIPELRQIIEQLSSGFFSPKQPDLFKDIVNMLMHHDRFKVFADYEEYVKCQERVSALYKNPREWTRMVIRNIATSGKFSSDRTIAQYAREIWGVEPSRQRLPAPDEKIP
Description: Competitive inhibition of rabbit muscle glycogen phosphorylase-b in presence of varying glucose-1-phosphate levels and AMP.

The target in test [2] is T1, Glycogen phosphorylase, muscle form. Nature of the test: Inhibition of rabbit muscle glycogen phosphorylase-b assessed as release of inorganic phosphate from glucose-1-phosphate in presence of AMP and glycogen. A digest of the protocol: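 Isolated rabbit skeletal muscle GPb was assayed in 30 mM imidazole/HCl pH 6.8 with 60 mM KCl, 0.6 mM EDTA and 0.6 mM DTT. […] Initial velocities were derived from pseudo-first order rate constants.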

In test [3] the target is T2, Glycogen phosphorylase, liver form (Homo sapiens, UniProt P06737).
T2 sequence (P06737 whole entry): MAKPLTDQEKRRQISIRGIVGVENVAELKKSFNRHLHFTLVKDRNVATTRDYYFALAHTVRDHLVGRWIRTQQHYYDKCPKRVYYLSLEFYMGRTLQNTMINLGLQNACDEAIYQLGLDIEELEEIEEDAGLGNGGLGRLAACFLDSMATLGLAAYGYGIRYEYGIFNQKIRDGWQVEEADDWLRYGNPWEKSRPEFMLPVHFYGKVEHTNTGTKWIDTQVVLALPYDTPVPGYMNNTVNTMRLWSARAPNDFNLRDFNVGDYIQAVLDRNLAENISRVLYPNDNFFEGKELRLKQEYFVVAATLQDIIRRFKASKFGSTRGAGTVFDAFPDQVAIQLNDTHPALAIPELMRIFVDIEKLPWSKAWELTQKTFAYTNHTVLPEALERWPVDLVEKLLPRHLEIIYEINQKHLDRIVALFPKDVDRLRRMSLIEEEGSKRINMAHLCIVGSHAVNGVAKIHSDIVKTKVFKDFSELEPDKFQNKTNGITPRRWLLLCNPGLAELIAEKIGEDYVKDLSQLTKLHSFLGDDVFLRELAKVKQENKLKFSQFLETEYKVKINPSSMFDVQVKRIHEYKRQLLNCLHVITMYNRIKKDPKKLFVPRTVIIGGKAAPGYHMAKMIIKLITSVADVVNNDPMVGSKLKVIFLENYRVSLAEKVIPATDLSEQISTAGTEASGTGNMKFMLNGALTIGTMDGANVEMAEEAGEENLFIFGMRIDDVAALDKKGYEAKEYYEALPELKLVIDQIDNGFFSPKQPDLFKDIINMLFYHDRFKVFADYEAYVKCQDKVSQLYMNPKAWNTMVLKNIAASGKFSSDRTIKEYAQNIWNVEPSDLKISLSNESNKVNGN
Nature of the test: Competitive inhibition of His6-tagged human liver glycogen phosphorylase-a expressed in Escherichia coli BL21 Gold (DE3) assessed as release of inorganic phosphate using varying levels of glucose-1-phosphate and constant concentration of AMP and glycogen measured after 1 min by Dixon plot method.

For test [4], the target named is T3, Glycogen phosphorylase, liver form (Homo sapiens) (UniProt P06737).
T3 sequence (whole entry): T2 sequence (P06737 whole entry)
Description: Competitive inhibition of His6-tagged human liver glycogen phosphorylase-a expressed in Escherichia coli BL21 Gold (DE3) assessed as release of inorganic phosphate using varying levels of glucose-1-phosphate and constant concentration of AMP and glycogen measured after 1 min by Lineweaver-Burk plot method. Format: tissue-based.

In test [5] the target is T1, Glycogen phosphorylase, muscle form. Description: Competitive inhibition of rabbit muscle glycogen phosphorylase-a assessed as release of inorganic phosphate using varying levels of glucose-1-phosphate and constant concentration of AMP and glycogen measured after 1 min by Dixon plot method. A digest of the protocol: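 Rabbit muscle GPa was made by phosphorylating rmGPb with a truncated catalytic γ subunit of rabbit muscle phosphorylase kinase. It was assayed in 30 mM imidazole/HCl pH 6.8 containing 60 mM KCl, 0.6 mM EDTA, 0.6 mM DTT and 0.2% w/v glycogen, with Glc-1-P and inhibitor both varied. Initial velocities were calculated from pseudo-first order rate constants.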

Activity calls are given as the source filed them. The calls are words filed in the database; no cut-off is given here.

Consider `O=C1CNC(=S)N1` [THIOHYDANTOIN], for which, in test [1], the Ki was determined as 5.1 µM.

With `OC[C@H]1O[C@@H](c2cc3ccccc3[nH]2)[C@H](O)[C@@H](O)[C@@H]1O`, in test [2], the IC50 was found to be 625 µM.

As for `OC[C@H]1O[C@H](O)[C@H](O)[C@@H](O)[C@@H]1O`, the Ki in test [3] turned out to be 4280 µM.

On to `OC[C@H]1O[C@@H](c2nc(-c3ccccc3)c[nH]2)[C@H](O)[C@@H](O)[C@@H]1O`, for which the inhibition entry in test [4] was “Active”. Further, the Ki in test [3] was determined as 0.156 µM; in test [5], 0.226 µM.

`OC[C@H]1O[C@@H](c2nc(-c3ccc4ccccc4c3)c[nH]2)[C@H](O)[C@@H](O)[C@@H]1O`: the inhibition entry in test [4] is “Active”. Further, the results for the inhibition constant (Ki) in test [3] and in test [5] were 0.026 µM and 0.065 µM, respectively.
